Calls of active or inactive are those of the source. No cut-off for these calls is given here.
Tests used:
Splenocyte [1] = assay: Immunostimulatory activity in C57BL/6 mouse splenocytes assessed as IFN-gamma release at 100 ng/ml after 72 hrs by ELISA relative to OCH; assay type: functional
Procedure, shortened: (§1)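 Splenocytes from female C57BL/6 mice (6–8 weeks) in RPMI1640 with 10% FBS, 5×10^-5 M 2-mercaptoethanol, 1 mM pyruvate, 25 mM HEPES; 5×10^5 cells/well stimulated with glycolipid at 100 ng/ml, 72 h, 37 °C. Supernatant IL-4 and IFN-γ by ELISA; values expressed relative to OCH reference included in every run, mean of at least three experiments.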

Splenocyte [2] = assay: Immunostimulatory activity in C57BL/6 mouse splenocytes assessed as IL-4 release at 100 ng/ml after 72 hrs by ELISA relative to OCH; assay type: functional; procedure, shortened: as §1
Mus musculus [3] = species on record: Mus musculus; assay: Immunostimulatory activity in C57BL/6 mouse splenocytes at 100 ng/ml after 72 hr assessed as IFN-gamma secretion
Mus musculus [4] = species on record: Mus musculus; assay: Immunostimulatory activity in C57BL/6 mouse splenocytes at 100 ng/ml after 72 hrs assessed as IL-4 secretion
Mus musculus [5] = species on record: Mus musculus; assay: Immunostimulatory activity in C57BL/6 mouse natural killer cells assessed as IFN-gamma secretion at 100 ng/ml by ELISA relative to OCH; assay type: functional
Dendritic cell = assay: Immunostimulatory activity in C57BL/6 mouse dendritic cells assessed as IL-12 secretion at 100 ng/ml by ELISA relative to OCH; assay type: functional, cell-based
Mus musculus [6] = assay: Immunosuppressive activity iv in C57BL/6 mouse assessed as inhibition of OCH-induced IFN-gamma secretion at 0.1 ug/mouse, iv administered 15 mins before OCH challenge; assay type: functional, organism-based
Procedure, shortened: (§2)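 Female C57BL/6 mice (9 weeks); glycolipids dissolved in 0.5% DMSO in saline. Test compound given iv via tail vein at 0.1 µg/mouse 15 min before iv OCH (0.1 µg/mouse). Sera taken 3, 6, 9 h after second injection; serum IL-4 and IFN-γ by ELISA. Mean ± SD, N = 4–5; Student's t-test versus vehicle.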

Mus musculus [7] = assay: Immunosuppressive activity iv in C57BL/6 mouse assessed as inhibition of OCH-induced IL-4 secretion at 0.1 ug/mouse, iv administered 15 mins before OCH challenge; assay type: functional, organism-based; procedure, shortened: as §2

Row | Structure (SMILES) | Activity (Splenocyte [1]) [%] | Activity (Splenocyte [2]) [%] | Activity (Mus musculus [3]) [%] | Activity (Mus musculus [4]) [%] | other results
1 | CCCCCCCCCCCCCCCCCCCCCCC(=O)N[C@@H](CO[C@H]1O[C@H](CO)[C@H](O)[C@H](O)[C@H]1O)[C@H](O)[C@H](O)CCCC | 148 | 97 |  |  | 
2 | CCCCCCCCCCCCCCCCCCCCCCCC(=O)N[C@@H](CO[C@H]1O[C@H](CO)[C@H](O)[C@H](O)[C@H]1O)[C@H](O)[C@H](O)CCC | 96 | 105 |  |  | 
3 | CCCCCCCCCCCCCCCCCCCCCCCC(=O)N[C@@H](CO[C@H]1O[C@H](CO)[C@H](O)[C@H](O)[C@H]1O)[C@H](O)[C@H](O)COCCC |  |  | 161 | 103 | 
4 | CCCCCCCCCCCCCCCCCCCCCCCC(=O)N[C@@H](CO[C@H]1O[C@H](CO)[C@H](O)[C@H](O)[C@H]1O)[C@H](O)[C@H](O)CCc1ccccc1 |  |  | 35 | 57 | 
5 | CCCCCCCCCCCCCCCCCCCCCCC(=O)N[C@@H](CO[C@H]1O[C@H](CO)[C@H](O)[C@H](O)[C@H]1O)[C@H](O)[C@H](O)CCCCC | 93 | 103 |  |  | 
6 | CCCCCCCCCCCCCCCCCCCCCCCC(=O)N[C@@H](CO[C@H]1O[C@H](CO)[C@H](O)[C@H](O)[C@H]1O)[C@H](O)[C@H](O)COCCCCCCCCCCCC |  |  | 227 | 78 | 
7 | CCCCCCCCCCCCCCCCCCCCCCCC(=O)N[C@@H](CO[C@H]1O[C@H](CO)[C@H](O)[C@H](O)[C@H]1O)[C@H](O)[C@H](O)Cc1ccccc1 |  |  | 284 | 211 | 
8 | CCCCCCCCCCCCCCCCCCCCCCCC(=O)N[C@@H](CO[C@H]1O[C@H](CO)[C@H](O)[C@H](O)[C@H]1O)[C@H](O)[C@H](O)COC |  |  | 64 | 86 | 
9 | CCCCCCCCCCCCCCCCCCCCCCCC(=O)N[C@@H](CO[C@H]1O[C@H](CO)[C@H](O)[C@H](O)[C@H]1O)[C@H](O)[C@H](O)CC1CCCC1 |  |  | 74 | 98 | 
10 | CCCCCCCCCCCCCCCCCCCCCCCCCC(=O)N[C@@H](CO[C@H]1O[C@H](CO)[C@H](O)[C@H](O)[C@H]1O)[C@H](O)[C@H](O)CCCCC | 504 | 129 |  |  | 
11 | CCCCCCCCCCCCCCCCCCCC(=O)N[C@@H](CO[C@H]1O[C@H](CO)[C@H](O)[C@H](O)[C@H]1O)[C@H](O)[C@H](O)CCCCC | 9 | 6 |  |  | 
12 | CCCCCCCCCCCCCCCCCCCCCCCC(=O)N[C@@H](CO[C@H]1O[C@H](CO)[C@H](O)[C@H](O)[C@H]1O)[C@H](O)[C@H](O)Cc1ccc(C)cc1 |  |  | 76 | 78 | 
13 | CCCCCCCCCCCCCCCCCCCCCCCC(=O)N[C@@H](CO[C@H]1O[C@H](CO)[C@H](O)[C@H](O)[C@H]1O)[C@H](O)[C@H](O)CCCCC | 100 | 100 | 100 | 100 | 
14 | CCCCCCCCCCCCCCCCCCCCCCCCCCCC(=O)N[C@@H](CO[C@H]1O[C@H](CO)[C@H](O)[C@H](O)[C@H]1O)[C@H](O)[C@H](O)CCCCC | 761 | 178 |  |  | 
15 | CCCCCCCCCCCCCCCCCCCCCC(=O)N[C@@H](CO[C@H]1O[C@H](CO)[C@H](O)[C@H](O)[C@H]1O)[C@H](O)[C@H](O)CCCCC | 46 | 51 |  |  | 
16 | CCCCCCCCCCCCCCCCCCCCCCCCCC(=O)N[C@@H](CC[C@H]1O[C@H](CO)[C@H](O)[C@H](O)[C@H]1O)[C@H](O)[C@H](O)CCCCCCCCCCCCCC |  |  |  |  | Activity (Mus musculus [5]): Active; Activity (Dendritic cell): Active
17 | CCCCCCCCCCCCCCCCCCCCCCCCC(=O)N[C@@H](CO[C@H]1O[C@H](CO)[C@H](O)[C@H](O)[C@H]1O)[C@H](O)[C@H](O)CCCCC | 103 | 154 |  |  | 
18 | CCCCCCCCCCCCCCCCCCCCCCCCCC(=O)N[C@@H](CO[C@H]1O[C@H](CO)[C@H](O)[C@H](O)[C@H]1O)[C@H](O)[C@H](O)CCCCCCCCCCCCCC [RGI-7000] | 569 | 128 |  |  | 
19 | CCCCCCCCCCCCCCCCCCCCCCCC(=O)N[C@@H](CC[C@H]1O[C@H](CO)[C@H](O)[C@H](O)[C@H]1O)[C@H](O)[C@H](O)CCCCC |  |  | 0 | 1 | inhibition (Mus musculus [6]): inactive; inhibition (Mus musculus [7]): inactive
20 | CCCCCCCCCCCCCCCCCCCCCCC(=O)N[C@@H](CO[C@H]1O[C@H](CO)[C@H](O)[C@H](O)[C@H]1O)[C@H](O)[C@H](O)CCCCCC | 113 | 97 |  |  | 
21 | CCCCCCCCCCCCCCCCCCCCCCCC(=O)N[C@@H](CO[C@H]1O[C@H](CO)[C@H](O)[C@H](O)[C@H]1O)[C@H](O)[C@H](O)COc1ccccc1 |  |  | 80 | 99 | 
22 | CCCCCCCCCCCCCCCCCCCCCCCC(=O)N[C@@H](CO[C@H]1O[C@H](CO)[C@H](O)[C@H](O)[C@H]1O)[C@H](O)[C@H](O)CCCC | 112 | 115 |  |  | 
